Bioassay records as filed in PubChem.
TNAP inh hi DEA = inhibitors of human TNAP at high phosphate acceptor concentration; P05186; purified TNAP, CDP-star luminescence, 1 M DEA; inhibition, % at 20 µM; 200,000 compounds, 0.03% hits;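 active means over 50% inhibition of tissue-nonspecific alkaline phosphatase at 20 µM in the single-dose screen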;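 further: plate controls were DMSO wells for no effect and EDTA-quenched wells as full inhibition for full effect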
Target sequence (P05186 whole entry, looked up): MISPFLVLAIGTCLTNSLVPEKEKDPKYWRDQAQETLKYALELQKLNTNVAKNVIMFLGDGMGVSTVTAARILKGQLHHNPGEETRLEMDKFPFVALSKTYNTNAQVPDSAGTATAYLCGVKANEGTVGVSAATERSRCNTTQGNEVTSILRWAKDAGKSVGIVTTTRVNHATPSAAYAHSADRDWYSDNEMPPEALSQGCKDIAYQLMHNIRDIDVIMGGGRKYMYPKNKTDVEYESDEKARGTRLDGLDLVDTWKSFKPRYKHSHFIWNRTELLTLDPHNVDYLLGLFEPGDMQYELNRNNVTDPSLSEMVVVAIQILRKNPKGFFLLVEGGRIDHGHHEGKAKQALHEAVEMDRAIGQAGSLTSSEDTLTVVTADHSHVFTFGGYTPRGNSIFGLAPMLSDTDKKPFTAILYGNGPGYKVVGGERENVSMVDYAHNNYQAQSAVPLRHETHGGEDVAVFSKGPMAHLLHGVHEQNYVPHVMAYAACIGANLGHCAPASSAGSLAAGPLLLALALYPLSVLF
TNAP act hiacc = increases human TNAP activity under high phosphate acceptor concentration | P05186 | purified TNAP, CDP-star luminescence, 1 M DEA, 30 min; active compounds read high; 0 = EDTA background, 1 = DMSO-only activity | activation factor at 20 µM | 200,000 tested, under 10 active;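 active means activation factor at least 2 at 20 µM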
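Assay system: human TNAP; Input: enzyme diluted 1/800 final; Reagent: CDP-star luminogenic substrate at 100 µM final; Timing: 30 min, room temperature; Signal: luminescence; Evaluation: TNAP activation factor scaled between EDTA and DMSO control wells.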
TNAP inh noacc = inhibitors of human TNAP without phosphate acceptor. P05186. purified TNAP, CDP-star luminescence, 30 min. inhibition, % at 20 µM. 200,000 compounds, 0.26% hits;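 active means tissue-nonspecific alkaline phosphatase inhibition above about 50% at 20 µM in the single-dose screen, limit read from the data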;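 further: 0% = DMSO negative control and 100% = EDTA positive control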
Biofilm kill mix = mixtures killing C. albicans biofilm; C. albicans biofilm persisters + clotrimazole, fluorescence viability; primary screen in compound mixtures of four per well; inhibition, % at 7.6 µM; 120,000 compounds, 0.02% hits; AID 1242;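 active means inhibition above 30.3% in the primary screen of four-compound pools, then above 30% when the compound was retested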;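 further: compounds exposed to preformed 24 h biofilms for 48 h; 0% = untreated biofilm control and 100% = clotrimazole plus chlorhexidine kill blank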
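Incubation: 24 h biofilm formation, then 48 h compound exposure, 37 °C | Material: C. albicans biofilms | Buffer or medium: RPMI/MOPS medium, pH 7.0 | Measured by: 2-h Alamar Blue fluorescence, 535/590 nm excitation/emission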
An asterisk follows results filed as active. Sampled rows, rich in hits. Any-hit rate of the full collection: about 0.26%.

For Cc1nc2c3cnn(-c4ccc(C)c(C)c4)c3ncn2n1 the results were TNAP inh hi DEA 2.5, TNAP act hiacc 1 and TNAP inh noacc 81.2*.
Screening COc1ccccc1Nc1ncc(C(=O)N2CCN(Cc3ccc(OC)c(OC)c3OC)CC2)c2ccccc12 returned TNAP inh hi DEA -2.7, TNAP act hiacc 1, TNAP inh noacc -11.3 and Biofilm kill mix -6.4.
Screening C/C(=N/NC(=O)c1cc2ccccc2cc1O)C1C(=O)c2ccccc2C1=O returned TNAP inh hi DEA 11.3, TNAP act hiacc 0.9 and TNAP inh noacc -162.4.
`N#C/C(=C\c1ccc(O)c(O)c1)C(=O)NCCCc1ccccc1` gave TNAP inh hi DEA 34.2, TNAP act hiacc 0.7, TNAP inh noacc 79.0* and Biofilm kill mix 9.6.
For CC1CCC(C(C)C)C(OC(=O)Cn2c(-c3ccc(Br)cc3)[n+](C)c3ccccc32)C1 (configuration not stated) the results were TNAP inh hi DEA -2.9, TNAP act hiacc 1, TNAP inh noacc -9.9 and Biofilm kill mix 11.2.
Screening CCn1c(SCC(=O)c2ccc3c(c2)Cc2ccccc2-3)nnc1-c1ccc(N)cc1 returned TNAP inh hi DEA -4.7, TNAP act hiacc 1 and TNAP inh noacc 6.4.
O=C(Nc1ccc(C(F)(F)F)cc1)c1cc(S(=O)(=O)NCC2COc3ccccc3O2)ccc1F (configuration not stated) was read as TNAP inh hi DEA -1.3, TNAP act hiacc 1, TNAP inh noacc -6.6 and Biofilm kill mix 14.1.
For Cc1ccc(S(=O)(=O)NC(=O)Nc2cc(C(C)(C)C)on2)cc1 the results were Biofilm kill mix 15.1.
Screening COc1ccc(C2CC(=O)n3nc(C45CC6CC(CC(C6)C4)C5)nc3S2)cc1OC (configuration not stated) returned TNAP inh hi DEA 1.0, TNAP act hiacc 1, TNAP inh noacc 88.4* and Biofilm kill mix 12.5.
For CC(C)(C)n1nc2c(c1NC(=O)c1cc3ccccc3o1)CS(=O)(=O)C2 the results were TNAP inh hi DEA -5.2, TNAP act hiacc 1.1, TNAP inh noacc 50.7* and Biofilm kill mix 0.8.
Screening COc1ccc(-c2nc(SCc3ccccc3)n(C(=O)c3ccco3)n2)cc1 returned TNAP inh hi DEA -3.6, TNAP act hiacc 1 and TNAP inh noacc 19.4.
CCC(=O)n1nc(-c2ccc(OC)cc2)nc1SC was read as TNAP inh hi DEA 2.6, TNAP act hiacc 1, TNAP inh noacc 54.0* and Biofilm kill mix 14.7.
CN(C)c1ccc(/C=C2/NC(=O)NC2=O)cc1 was read as TNAP inh hi DEA 3.6, TNAP act hiacc 1, TNAP inh noacc -2.5 and Biofilm kill mix 23.4.
Screening Nc1ccc(Cc2ccc(N)c(O)c2)cc1O returned TNAP inh hi DEA 20.9, TNAP act hiacc 0.8, TNAP inh noacc 57.0* and Biofilm kill mix 12.5.
Screening CN1/C(=C\C=C2/SC(=S)NC2=O)C(C)(C)c2ccccc21 returned TNAP inh hi DEA 50.8*, TNAP act hiacc 0.5, TNAP inh noacc 40.8 and Biofilm kill mix 22.4.
Screening Cc1c(Br)c(=O)oc2c(Br)c(O)ccc12 returned TNAP inh hi DEA -1.1, TNAP act hiacc 1, TNAP inh noacc -12.6 and Biofilm kill mix 10.2.
For Cc1ccc(-c2noc(CCC(=O)N(C)c3ccccc3C)n2)cc1 the results were TNAP inh hi DEA -3.5, TNAP act hiacc 1 and TNAP inh noacc -6.4.
`C/C(N)=C(/C#N)C(=O)CSc1ccccc1F` gave TNAP inh hi DEA -2.6, TNAP act hiacc 1, TNAP inh noacc -5.2 and Biofilm kill mix 21.9.
FC(F)(F)c1cc(-c2cccs2)n[nH]1 was read as TNAP inh hi DEA -4.7, TNAP act hiacc 1 and TNAP inh noacc 71.0*.
For N#Cc1ccc(NC(=S)NC(=O)CCc2ccc(S(=O)(=O)N3CCOCC3)cc2)cc1 the results were TNAP inh hi DEA -2.2, TNAP act hiacc 1, TNAP inh noacc -2.3 and Biofilm kill mix 7.7.
Screening CN(C)c1ccc(/C=C2\N=C(c3ccc(Cl)c([N+](=O)[O-])c3)NC2=O)cc1 returned TNAP inh hi DEA 44.6, TNAP act hiacc 0.6, TNAP inh noacc 50.5* and Biofilm kill mix 2.1.
`O=C(CSc1n[nH]c(-c2ccccc2)n1)Nc1ncccn1` gave TNAP inh hi DEA 0.2, TNAP act hiacc 1, TNAP inh noacc 35.8 and Biofilm kill mix 2.6.
Screening c1ccc(-c2n[nH]c(-c3ccccn3)n2)cc1 returned TNAP inh hi DEA -3.9, TNAP act hiacc 1 and TNAP inh noacc 66.6*.
Screening Cc1cccc(C)c1NC(=S)NCCc1ccc(O)c(O)c1 returned TNAP inh hi DEA 1.1, TNAP act hiacc 1, TNAP inh noacc 60.1* and Biofilm kill mix 12.0.
